A short description of test [1]: Selectivity ratio of Ki for CB1 receptor to Ki for CB2 receptor. In outline:
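Ratio of CB1 Ki to CB2 Ki, both from [³H]CP55940 competition binding (pH 7.4 Tris–HCl/EDTA/MgCl₂/BSA buffer) with Ki fitted by non-linear regression of competition isotherms.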

The target in test [2] is T1, Cannabinoid receptor 2 (Homo sapiens, UniProt P34972). Briefly: Displacement of [3H]CP-55940 from CB2 receptor at 10 uM. A general note: In a radioligand displacement assay an active substance lowers the binding of a labelled ligand.
The target in test [3] is T2, Cannabinoid receptor 1 (Homo sapiens, UniProt P21554). Briefly: Displacement of [3H]CP-55940 from CB1 receptor. In outline:
(§1)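 Radioligand competition binding at CB1 or CB2 with [³H]CP55940; CP55940 reference. Ki (nM) obtained from non-linear regression of competition binding isotherms (secondary assay).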

The target in test [4] is T2, Cannabinoid receptor 1. As to the kind of experiment: Displacement of [3H]CP-55940 from CB1 receptor at 10 uM.
Test [5] concerns the target T1, Cannabinoid receptor 2. As to the kind of experiment: Displacement of [3H]CP-55940 from CB2 receptor. A digest of the protocol: as §1

Structures are written as SMILES.

T1 sequence (P34972 whole entry): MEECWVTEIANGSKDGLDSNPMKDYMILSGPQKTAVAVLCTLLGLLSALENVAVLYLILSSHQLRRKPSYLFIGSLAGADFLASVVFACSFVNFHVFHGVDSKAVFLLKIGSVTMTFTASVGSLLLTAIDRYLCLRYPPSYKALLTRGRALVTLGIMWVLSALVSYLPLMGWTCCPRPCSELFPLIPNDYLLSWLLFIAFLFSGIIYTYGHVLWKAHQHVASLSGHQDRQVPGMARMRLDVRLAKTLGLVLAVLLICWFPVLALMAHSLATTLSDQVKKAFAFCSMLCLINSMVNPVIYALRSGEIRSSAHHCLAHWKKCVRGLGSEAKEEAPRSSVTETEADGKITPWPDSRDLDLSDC
T2 sequence (P21554 whole entry): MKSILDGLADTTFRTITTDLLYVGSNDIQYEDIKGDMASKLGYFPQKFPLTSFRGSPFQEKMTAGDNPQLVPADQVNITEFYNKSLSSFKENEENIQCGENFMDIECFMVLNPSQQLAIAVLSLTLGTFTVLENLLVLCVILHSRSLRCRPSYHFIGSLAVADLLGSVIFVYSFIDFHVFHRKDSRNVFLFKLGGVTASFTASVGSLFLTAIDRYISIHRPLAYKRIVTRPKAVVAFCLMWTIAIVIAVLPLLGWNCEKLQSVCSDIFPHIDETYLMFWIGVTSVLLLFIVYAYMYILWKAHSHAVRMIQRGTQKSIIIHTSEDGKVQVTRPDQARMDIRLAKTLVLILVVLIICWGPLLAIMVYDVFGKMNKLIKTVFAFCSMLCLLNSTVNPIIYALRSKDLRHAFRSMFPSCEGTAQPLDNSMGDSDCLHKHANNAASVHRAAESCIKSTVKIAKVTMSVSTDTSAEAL

Turning to `CCCCCOc1c(OC)ccc2cc(C(=O)NCCCc3ccccc3)c(Cl)nc12`, the Ratio Ki in test [1] was above 9.36. The Activity on Cannabinoid receptor 2 [2] is 59.2%; at Cannabinoid receptor 1 [4], 66.3%. Moreover, the Ki (commonly a dissociation constant, usually derived from enzyme kinetics or from competition with a known ligand) at Cannabinoid receptor 1 [3] was above 10000 nM; at Cannabinoid receptor 2 [5], 1070 nM.
In the same order, the values of `CCCCCOc1c(OC)ccc2cc(C(=O)NCCc3ccc(F)cc3)c(Cl)nc12` are 121, 104%, 64.8%, 2880 nM and 23.8 nM.
For `CCCCCOc1c(OC)ccc2cc(C(=O)NCCc3ccc(F)cc3)c(=O)[nH]c12`, in that order: above 1850, 101%, 26.3%, above 10000 nM and 5.4 nM.
For the molecule `CCCCCOc1c(OC)ccc2cc(C(=O)NCCc3ccccc3)c(Cl)nc12`, the Ratio Ki in test [1] is above 20.1. Moreover, the Activity on Cannabinoid receptor 2 [2] is 86.3%; at Cannabinoid receptor 1 [4], 73.7%. The Ki was above 10000 nM on Cannabinoid receptor 1 [3] and 497 nM at Cannabinoid receptor 2 [5].
Regarding `CCCCCOc1c(OC)ccc2cc(C(=O)NCCc3ccc(Cl)cc3)c(Cl)nc12`, the Ratio Ki in test [1] is above 9.92. Further, the Activity amounted to 74.1% at Cannabinoid receptor 2 [2] and 34.4% at Cannabinoid receptor 1 [4]. For the same molecule, the Ki on Cannabinoid receptor 1 [3] is above 10000 nM; on Cannabinoid receptor 2 [5], 1010 nM.
Take `CCCCCOc1c(OC)ccc2cc(C(=O)NCCCc3ccccc3)c(=O)[nH]c12`: the Ratio Ki in test [1] was determined as 31.3. Further, the Activity on Cannabinoid receptor 2 [2] was 104%; at Cannabinoid receptor 1 [4] it was 51.4%. For the same molecule, the Ki came out at 323 nM on Cannabinoid receptor 1 [3] and 10.3 nM at Cannabinoid receptor 2 [5].
As for `CCCCCOc1c(OC)ccc2cc(C(=O)NCCc3ccc(OC)cc3)c(Cl)nc12`, in test [1], the Ratio Ki is above 7.51. Besides, the Activity was 65.9% on Cannabinoid receptor 2 [2] and 71% on Cannabinoid receptor 1 [4]. Further, the Ki is above 10000 nM on Cannabinoid receptor 1 [3] and 1330 nM at Cannabinoid receptor 2 [5].
Turning to `CCCCCOc1c(OC)ccc2cc(C(=O)NCCc3ccc(OC)cc3)c(=O)[nH]c12`, the Ratio Ki in test [1] was found to be 26.2. Moreover, the results for the Activity on Cannabinoid receptor 2 [2] and at Cannabinoid receptor 1 [4] were 102% and 68.7%, respectively. Moreover, the values for the Ki at Cannabinoid receptor 1 [3] and on Cannabinoid receptor 2 [5] were 733 nM and 27.9 nM, respectively.
In the same order, the values of `CCCCCOc1c(OC)ccc2cc(C(=O)NCCc3ccc(Cl)cc3)c(=O)[nH]c12` are above 1070, 102%, -9%, above 10000 nM and 9.37 nM.
For `CCCCCOc1c(OC)ccc2cc(C(=O)NCCc3ccccc3)c(=O)[nH]c12`, in that order: 28.3, 103%, 63.4%, 196 nM and 6.92 nM.

Source of the values: ChEMBL document CHEMBL1157654, “Synthesis and in vitro biological evaluation of carbon-11-labeled quinoline derivatives as new candidate PET radioligands for cannabinoid CB2 receptor imaging” (Bioorg Med Chem, 2010).
